{"source": "ChEMBL document CHEMBL1781887", "about": "“Sulfoximine-substituted trifluoromethylpyrimidine analogs as inhibitors of proline-rich tyrosine kinase 2 (PYK2) show reduced hERG activity” (Bioorg Med Chem Lett, 2009)", "key": {"[1]": {"assay": "(§1) Apparent permeability from apical to basolateral side of MDCK cells", "format": "ADME, cell-based, Canis lupus familiaris", "details": "dog", "in_short": "(§2)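 Madin–Darby canine kidney cell monolayers. Permeability measured in the apical-to-basolateral direction and reported as Papp.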"}, "hERG (KCNH2)": {"target": "hERG (KCNH2) (Homo sapiens, UniProt Q12809)", "sequence (Q12809 whole entry)": "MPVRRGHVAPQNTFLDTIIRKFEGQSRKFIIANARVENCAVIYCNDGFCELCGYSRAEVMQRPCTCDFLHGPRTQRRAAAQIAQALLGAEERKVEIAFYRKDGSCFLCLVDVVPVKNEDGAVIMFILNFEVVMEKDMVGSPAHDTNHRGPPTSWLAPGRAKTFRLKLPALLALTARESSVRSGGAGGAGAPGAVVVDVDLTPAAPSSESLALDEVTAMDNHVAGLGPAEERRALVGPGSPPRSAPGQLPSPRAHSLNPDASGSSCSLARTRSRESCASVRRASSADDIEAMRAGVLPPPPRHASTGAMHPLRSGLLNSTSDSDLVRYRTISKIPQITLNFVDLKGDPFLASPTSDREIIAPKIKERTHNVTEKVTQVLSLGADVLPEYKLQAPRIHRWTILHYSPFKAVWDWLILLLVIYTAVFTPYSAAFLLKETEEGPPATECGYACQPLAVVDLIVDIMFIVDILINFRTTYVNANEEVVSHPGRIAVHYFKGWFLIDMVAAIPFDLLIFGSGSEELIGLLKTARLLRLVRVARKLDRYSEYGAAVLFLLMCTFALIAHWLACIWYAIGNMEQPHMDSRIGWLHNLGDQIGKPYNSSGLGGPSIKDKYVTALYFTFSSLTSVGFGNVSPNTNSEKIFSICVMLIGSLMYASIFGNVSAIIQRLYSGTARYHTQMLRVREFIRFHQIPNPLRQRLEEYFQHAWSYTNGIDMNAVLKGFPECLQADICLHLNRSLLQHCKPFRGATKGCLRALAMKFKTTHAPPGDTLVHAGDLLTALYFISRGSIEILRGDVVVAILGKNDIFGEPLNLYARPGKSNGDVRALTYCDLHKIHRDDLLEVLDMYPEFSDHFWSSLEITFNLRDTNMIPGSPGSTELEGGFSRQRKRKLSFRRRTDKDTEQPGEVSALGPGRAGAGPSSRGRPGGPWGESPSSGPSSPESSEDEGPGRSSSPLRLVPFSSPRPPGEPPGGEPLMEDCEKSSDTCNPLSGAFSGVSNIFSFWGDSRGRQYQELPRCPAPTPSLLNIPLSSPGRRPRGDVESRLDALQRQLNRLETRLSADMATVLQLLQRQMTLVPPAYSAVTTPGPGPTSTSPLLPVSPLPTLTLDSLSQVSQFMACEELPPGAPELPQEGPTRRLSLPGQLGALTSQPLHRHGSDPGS", "assay": "Inhibition of [3H]dofetilide binding to human ERG expressed in HEK293 cells at 10 uM", "format": "cell-based", "details": "HEK293 cells that express human ERG, probe [3H]dofetilide"}, "[2]": {"target": "T1, Protein-tyrosine kinase 2-beta (Homo sapiens, UniProt Q14289)", "T1 sequence (Q14289 whole entry)": "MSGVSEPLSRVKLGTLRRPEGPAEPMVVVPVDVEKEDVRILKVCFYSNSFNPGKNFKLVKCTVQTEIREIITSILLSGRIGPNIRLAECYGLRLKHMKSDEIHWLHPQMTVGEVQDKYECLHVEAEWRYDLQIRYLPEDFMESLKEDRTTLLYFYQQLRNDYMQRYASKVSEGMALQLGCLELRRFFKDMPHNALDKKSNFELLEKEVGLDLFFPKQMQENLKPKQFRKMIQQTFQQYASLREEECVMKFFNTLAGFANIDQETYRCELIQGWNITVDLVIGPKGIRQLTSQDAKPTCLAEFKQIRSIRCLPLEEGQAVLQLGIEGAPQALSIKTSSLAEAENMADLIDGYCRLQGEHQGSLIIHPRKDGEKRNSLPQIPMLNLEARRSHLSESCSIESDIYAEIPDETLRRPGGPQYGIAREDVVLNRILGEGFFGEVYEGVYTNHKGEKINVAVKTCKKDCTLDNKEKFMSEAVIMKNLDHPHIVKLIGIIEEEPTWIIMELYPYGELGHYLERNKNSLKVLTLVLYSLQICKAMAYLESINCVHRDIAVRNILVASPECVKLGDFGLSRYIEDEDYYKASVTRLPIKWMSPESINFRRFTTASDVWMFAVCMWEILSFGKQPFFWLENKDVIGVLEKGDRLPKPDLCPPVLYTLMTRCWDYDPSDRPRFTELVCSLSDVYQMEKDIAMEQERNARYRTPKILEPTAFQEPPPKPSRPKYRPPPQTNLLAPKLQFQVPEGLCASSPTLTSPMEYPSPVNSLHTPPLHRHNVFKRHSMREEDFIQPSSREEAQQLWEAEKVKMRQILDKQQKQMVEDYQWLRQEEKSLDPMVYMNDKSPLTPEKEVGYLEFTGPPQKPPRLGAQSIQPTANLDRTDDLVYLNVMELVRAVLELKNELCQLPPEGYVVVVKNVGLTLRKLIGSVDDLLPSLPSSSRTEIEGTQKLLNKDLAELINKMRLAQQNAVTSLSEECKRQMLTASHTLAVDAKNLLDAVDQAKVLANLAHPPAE", "assay": "Inhibition of PYK2 assessed as reduction in peptide substrate phosphorylation by fluorimetric method"}, "[3]": {"target": "T1, Protein-tyrosine kinase 2-beta", "assay": "Inhibition of PYK2 by PYK2-LI-COR cellular assay"}, "[4]": {"assay": "Hepatic extraction ratio in human liver microsomes", "format": "ADME, Microsome", "details": "read-out: ERH"}, "[5]": {"assay": "Clearance in Sprague-Dawley rat at 1 mg/kg, iv", "format": "ADME, organism-based", "design": "dose 1 mg/kg, route intravenous", "details": "in vivo", "in_short": "(§3)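 Sprague–Dawley rats given 1.0 mg/kg iv. CL and Vdss obtained by non-compartmental fit of the plasma concentration–time profiles. Values are means of two experiments.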"}, "[6]": {"assay": "Fraction unbound in rat plasma at 1 ug/mL", "format": "ADME, cell-free", "in_short": "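Rat plasma protein binding measured in vivo at a drug concentration of 1 μg/mL. Result expressed as fraction unbound (fu).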"}, "[7]": {"assay": "Lipophilicity, log D of the compound at pH 7.4", "format": "physicochemical", "details": "buffer"}, "[8]": {"assay": "Mean residence time in Sprague-Dawley rat", "format": "ADME, organism-based", "details": "in vivo"}, "[9]": {"assay": "Volume of distribution at steady state in Sprague-Dawley rat at 1 mg/kg, iv", "format": "ADME, organism-based", "design": "dose 1 mg/kg, route intravenous", "details": "in vivo, read-out: Vdss", "in_short": "as §3"}, "MDCK": {"system": "MDCK", "assay": "as §1", "format": "ADME, cell-based, Canis lupus familiaris", "details": "dog", "in_short": "as §2"}, "[10]": {"assay": "Cmax in Sprague-Dawley rat at 10 mg/kg, po", "format": "ADME, organism-based", "design": "dose 10 mg/kg, route oral", "details": "in vivo", "in_short": "(§4)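 Sprague–Dawley rats given a single 10 mg/kg oral dose. Cmax and AUCinf taken from the plasma concentration–time profile. Cave calculated as AUCinf divided by the dosing interval in h. Free concentration refers to the unbound fraction in plasma. Values are means of two experiments.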"}, "[11]": {"assay": "AUC (infinity) in Sprague-Dawley rat at 10 mg/kg, po", "format": "ADME, organism-based", "design": "time infinity, dose 10 mg/kg, route oral", "details": "plasma", "in_short": "as §4"}, "[12]": {"assay": "Oral bioavailability in Sprague-Dawley rat at 10 mg/kg, po", "format": "ADME, organism-based", "details": "in vivo"}, "Rattus norvegicus": {"system": "Rattus norvegicus", "assay": "Average free plasma concentration in Sprague-Dawley rat at 10 mg/kg, po", "format": "ADME, organism-based", "design": "dose 10 mg/kg, route oral", "details": "in vivo", "in_short": "as §4"}}, "data": [{"smiles": "CN(C)[C@@H]1CCC[C@H]1Nc1nc(Nc2ccc(S(=O)(=O)NC3CC3)cc2)ncc1C(F)(F)F", "values": [{"measurement": "Papp A→B", "setting": "[1]", "result": 4.8, "unit": "×10⁻⁶ cm/s"}, {"measurement": "inhibition at 10 µM", "setting": "hERG (KCNH2)", "result": 76, "unit": "%"}]}, {"smiles": "CC[S+]([O-])(=NC)c1ccc(Nc2ncc(C(F)(F)F)c(N[C@@H]3CCC[C@H]3N(C)C)n2)cc1", "note": "(stereo partly drawn)", "values": [{"measurement": "IC50", "setting": "[2]", "result": 21, "unit": "nM"}, {"measurement": "IC50", "setting": "[3]", "result": 24, "unit": "nM"}, {"measurement": "hepatic extraction ratio", "setting": "[4]", "result": 0.58}, {"measurement": "Papp A→B", "setting": "[1]", "result": 7.8, "unit": "×10⁻⁶ cm/s"}, {"measurement": "inhibition at 10 µM", "setting": "hERG (KCNH2)", "result": 2, "unit": "%"}]}, {"smiles": "CN(c1ccccc1CNc1nc(Nc2ccc3c(c2)CC(=O)N3)ncc1C(F)(F)F)S(C)(=O)=O", "values": [{"measurement": "Papp A→B", "setting": "[1]", "result": 9.2, "unit": "×10⁻⁶ cm/s"}, {"measurement": "inhibition at 10 µM", "setting": "hERG (KCNH2)", "result": 41, "unit": "%"}]}, {"smiles": "CNS(=O)(=O)c1ccc(Nc2ncc(C(F)(F)F)c(N[C@@H]3CCC[C@H]3N(C)C)n2)cc1", "values": [{"measurement": "Papp A→B", "setting": "[1]", "result": 5.3, "unit": "×10⁻⁶ cm/s"}, {"measurement": "inhibition at 10 µM", "setting": "hERG (KCNH2)", "result": 50, "unit": "%"}]}, {"smiles": "CN(C)[C@@H]1CCC[C@H]1Nc1nc(Nc2ccc(S(C)(=O)=O)cc2)ncc1C(F)(F)F", "values": [{"measurement": "Papp A→B", "setting": "[1]", "result": 9.5, "unit": "×10⁻⁶ cm/s"}, {"measurement": "clearance", "setting": "[5]", "result": 42, "unit": "mL/min/kg"}, {"measurement": "fraction unbound at 1 ug/mL", "setting": "[6]", "result": 0.3}, {"measurement": "logD", "setting": "[7]", "result": 1.5}, {"measurement": "MRT", "setting": "[8]", "result": 3.7, "unit": "h"}, {"measurement": "Vd", "setting": "[9]", "result": 13, "unit": "L/kg"}]}, {"smiles": "CN=[S+](C)([O-])c1ccc(Nc2ncc(C(F)(F)F)c(N[C@@H]3CCC[C@H]3N(C)C)n2)cc1", "note": "(mixture of isomers)", "values": [{"measurement": "Papp A→B", "setting": "[1]", "result": 4.4, "unit": "×10⁻⁶ cm/s"}]}, {"smiles": "CCN=[S+](C)([O-])c1ccc(Nc2ncc(C(F)(F)F)c(N[C@@H]3CCC[C@H]3N(C)C)n2)cc1", "note": "(mixture of isomers)", "values": [{"measurement": "Papp A→B", "setting": "[1]", "result": 4.7, "unit": "×10⁻⁶ cm/s"}, {"measurement": "inhibition at 10 µM", "setting": "hERG (KCNH2)", "result": 5.9, "unit": "%"}]}, {"smiles": "CC(C)N=[S+](C)([O-])c1ccc(Nc2ncc(C(F)(F)F)c(N[C@@H]3CCC[C@H]3N(C)C)n2)cc1", "note": "(mixture of isomers)", "values": [{"measurement": "IC50", "setting": "[2]", "result": 22, "unit": "nM"}, {"measurement": "IC50", "setting": "[3]", "result": 34, "unit": "nM"}, {"measurement": "hepatic extraction ratio", "setting": "[4]", "result": 0.78}, {"measurement": "Papp A→B", "setting": "[1]", "result": 6.6, "unit": "×10⁻⁶ cm/s"}, {"measurement": "inhibition at 10 µM", "setting": "hERG (KCNH2)", "result": 8.4, "unit": "%"}]}, {"smiles": "CN(C)[C@@H]1CCC[C@H]1Nc1nc(Nc2ccc([S+](C)(=N)[O-])cc2)ncc1C(F)(F)F", "note": "(mixture of isomers)", "values": [{"measurement": "IC50", "setting": "[2]", "result": 65, "unit": "nM"}, {"measurement": "IC50", "setting": "[3]", "result": 320, "unit": "nM"}, {"measurement": "hepatic extraction ratio", "setting": "[4]", "result": "< 0.29"}, {"measurement": "Papp A→B", "setting": "[1]", "result": 1, "unit": "×10⁻⁶ cm/s"}, {"measurement": "inhibition at 10 µM", "setting": "hERG (KCNH2)", "result": 12, "unit": "%"}]}, {"smiles": "CN=[S+](C)([O-])c1ccc(Nc2ncc(C(F)(F)F)c(N[C@@H]3CCC[C@H]3N(C)C)n2)cc1", "note": "(stereo in doubt; (R)-14a)", "values": [{"measurement": "Papp", "setting": "MDCK", "result": 5.7, "unit": "×10⁻⁶ cm/s"}]}, {"smiles": "CCN=[S+](C)([O-])c1ccc(Nc2ncc(C(F)(F)F)c(N[C@@H]3CCC[C@H]3N(C)C)n2)cc1", "note": "(stereo in doubt; (R)-14b)", "values": [{"measurement": "Papp", "setting": "MDCK", "result": 9.3, "unit": "×10⁻⁶ cm/s"}]}, {"smiles": "CN=[S+](C)([O-])c1ccc(Nc2ncc(C(F)(F)F)c(N[C@@H]3CCC[C@H]3N(C)C)n2)cc1", "note": "(stereo in doubt; (S)-14a)", "values": [{"measurement": "Papp", "setting": "MDCK", "result": 5.1, "unit": "×10⁻⁶ cm/s"}, {"measurement": "clearance", "setting": "[5]", "result": 74, "unit": "mL/min/kg"}, {"measurement": "fraction unbound at 1 ug/mL", "setting": "[6]", "result": 0.36}, {"measurement": "logD", "setting": "[7]", "result": 1.7}, {"measurement": "MRT", "setting": "[8]", "result": 2.3, "unit": "h"}, {"measurement": "Vd", "setting": "[9]", "result": 13, "unit": "L/kg"}, {"measurement": "Cmax", "setting": "[10]", "result": 720, "unit": "nM"}, {"measurement": "AUC(0-inf)", "setting": "[11]", "result": 5, "unit": "µM·h"}, {"measurement": "bioavailability", "setting": "[12]", "result": 100, "unit": "%"}, {"measurement": "Cp(f)", "setting": "Rattus norvegicus", "result": 76, "unit": "nM"}]}, {"smiles": "CCN=[S+](C)([O-])c1ccc(Nc2ncc(C(F)(F)F)c(N[C@@H]3CCC[C@H]3N(C)C)n2)cc1", "note": "(stereo in doubt; (S)-14b)", "values": [{"measurement": "Papp", "setting": "MDCK", "result": 8.3, "unit": "×10⁻⁶ cm/s"}]}]}
